We go through four compounds from ChEMBL document CHEMBL1212783, “Cellular pharmacology of the anti-hepatitis B virus agent beta-L-2',3'-didehydro-2',3'-dideoxy-N4-hydroxycytidine: relevance for activation in HepG2 cells” (Antimicrob Agents Chemother, 2010).

The nature of data set [1]: Half life in human HepG2 cells by HPLC analysis. It counts as ADME, cell-based. In short, it runs like this:
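HepG2 cells (1.5 × 10^6/well) were loaded 24 h with 10 μM [3H]-labelled nucleoside, washed three times and chased in drug-free medium. Cells were harvested at intervals, then counted and methanol-extracted. Mono-, di- and triphosphates were quantified by radio-HPLC. t1/2 was calculated as 0.693/κ, where κ is the terminal slope of a semilog plot of intracellular phosphate level versus time.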

The subject of data set [2] is Hepatitis B virus. Nature of the data set: Inhibition of HBV DNA polymerase at 1 uM.
A short description of data set [3]: Cytotoxicity against human HepG2 cells. Format: cell-based. The following applies: read-out: CD50 (the source's name).
Data set [4] deals with HepG2. Nature of the data set: Drug metabolism in human HepG2 cells assessed as compound monophosphate level per 10^6 cells at 10 uM after 24 hrs by reversed-phase HPLC analysis. It counts as ADME, cell-based. The conditions noted are these: hepg2, 24 h. In short, it runs like this:
(§1)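 HepG2 cells were grown in DMEM with 10% FBS and 1 mM pyruvate at 37°C, 5% CO2. They were seeded at 2.5 × 10^6/well and exposed after adherence to 2 or 10 μM [3H]-labelled nucleoside (440 or 1,000 dpm/pmol) for 6–24 h. Cells were washed in ice-cold PBS, trypsinized and counted (viability >95%). Metabolites were extracted twice in 60% methanol at −20°C for 16 h. Extracts were separated by ion-pair reverse-phase C18 HPLC and counted by fraction scintillation. Phosphates were identified by UV spectra, a triphosphate standard and alkaline phosphatase digestion.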

For data set [5], the system named is HepG2. Nature of the data set: Drug metabolism in human HepG2 cells assessed as compound triphosphate level per 10^6 cells at 10 uM after 6 hrs by reversed-phase HPLC analysis. It counts as ADME, cell-based. The following applies: hepg2, 6 h. In short, it runs like this: as §1
The test system of data set [6] is HepG2. The data set is described as follows: Drug metabolism in human HepG2 cells assessed as compound triphosphate level per 10^6 cells at 2 uM after 18 hrs by reversed-phase HPLC analysis. It counts as ADME, cell-based. The following applies: hepg2, 18 h. In short, it runs like this: as §1
The subject of data set [7] is HepG2. The data set is described as follows: Drug metabolism in human HepG2 cells assessed as compound diphosphate level per 10^6 cells at 10 uM after 12 hrs by reversed-phase HPLC analysis. The conditions noted are these: hepg2, 12 h. It counts as ADME, cell-based. In a few lines: as §1
Data set [8] relates to Hepatitis B virus. The data set is described as follows: Antiviral activity against HBV infected in human HepG2(2.2.15) cells. Format: functional. The following applies: read-out: ED50 (the source's name).
The subject of data set [9] is HepG2. The data set is described as follows: Drug metabolism in human HepG2 cells assessed as compound monophosphate level per 10^6 cells at 10 uM after 6 hrs by reversed-phase HPLC analysis. It counts as ADME, cell-based. The following applies: hepg2, 6 h. In a few lines:
as §1

For data set [10], the system named is HepG2. Nature of the data set: Drug metabolism in human HepG2 cells assessed as compound diphosphate level per 10^6 cells at 10 uM after 6 hrs by reversed-phase HPLC analysis. The following applies: hepg2, 6 h. Format: ADME, cell-based. In short, it runs like this:
as §1

Data set [11] relates to HepG2. The data set is described as follows: Drug metabolism in human HepG2 cells assessed as compound triphosphate level per 10^6 cells at 2 uM after 24 hrs by reversed-phase HPLC analysis. The conditions noted are these: hepg2, 24 h. Format: ADME, cell-based. In a few lines:
as §1

The subject of data set [12] is HepG2. The data set is described as follows: Drug metabolism in human HepG2 cells assessed as compound diphosphate level per 10^6 cells at 2 uM after 24 hrs by reversed-phase HPLC analysis. It counts as ADME, cell-based. The conditions noted are these: hepg2, 24 h. In short, it runs like this:
as §1

Data set [13] deals with HepG2. Nature of the data set: Drug metabolism in human HepG2 cells assessed as compound triphosphate level per 10^6 cells at 2 uM after 12 hrs by reversed-phase HPLC analysis. Format: ADME, cell-based. The following applies: hepg2, 12 h. In a few lines: as §1
The subject of data set [14] is HepG2. The data set is described as follows: Drug metabolism in human HepG2 cells assessed as compound monophosphate level per 10^6 cells at 2 uM after 6 hrs by reversed-phase HPLC analysis. Format: ADME, cell-based. The following applies: hepg2, 6 h. In short, it runs like this: as §1
Data set [15] has as its system HepG2. The data set is described as follows: Drug metabolism in human HepG2 cells assessed as compound diphosphate level per 10^6 cells at 2 uM after 6 hrs by reversed-phase HPLC analysis. It counts as ADME, cell-based. The conditions noted are these: hepg2, 6 h. In short, it runs like this:
as §1

For data set [16], the system named is HepG2. Nature of the data set: Drug metabolism in human HepG2 cells assessed as compound triphosphate level per 10^6 cells at 10 uM after 18 hrs by reversed-phase HPLC analysis. Format: ADME, cell-based. The conditions noted are these: hepg2, 18 h. In short, it runs like this:
as §1

For data set [17], the system named is HepG2. The data set is described as follows: Drug metabolism in human HepG2 cells assessed as compound monophosphate level per 10^6 cells at 2 uM after 18 hrs by reversed-phase HPLC analysis. It counts as ADME, cell-based. The conditions noted are these: hepg2, 18 h. In a few lines:
as §1

For data set [18], the system named is HepG2. The data set is described as follows: Drug metabolism in human HepG2 cells assessed as compound monophosphate level per 10^6 cells at 10 uM after 18 hrs by reversed-phase HPLC analysis. It counts as ADME, cell-based. The conditions noted are these: hepg2, 18 h. In short, it runs like this:
as §1

Data set [19] has as its system HepG2. Nature of the data set: Drug metabolism in human HepG2 cells assessed as compound triphosphate level per 10^6 cells at 2 uM after 6 hrs by reversed-phase HPLC analysis. Format: ADME, cell-based. The following applies: hepg2, 6 h. In short, it runs like this:
as §1

The subject of data set [20] is HepG2. Nature of the data set: Drug metabolism in human HepG2 cells assessed as compound triphosphate level per 10^6 cells at 10 uM after 24 hrs by reversed-phase HPLC analysis. The following applies: hepg2, 24 h. Format: ADME, cell-based. In a few lines:
as §1

Data set [21] in a line: Cytotoxicity against human HepG2 cells at 2 uM after 48 hrs. Format: cell-based. The following applies: read-out: INH. In short, it runs like this:
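HepG2 cells were preincubated 24 h with 3 μM 3-deazauridine, then exposed for a second 24 h to 3 μM deazauridine plus 2 μM tritiated test nucleoside. Read-out was inhibition of HepG2 cell growth over the 48 h.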

Data set [22] deals with HepG2. Nature of the data set: Drug metabolism in human HepG2 cells assessed as compound diphosphate level per 10^6 cells at 2 uM after 18 hrs by reversed-phase HPLC analysis. It counts as ADME, cell-based. The following applies: hepg2, 18 h. In short, it runs like this: as §1
Data set [23] has as its system HepG2. The data set is described as follows: Drug metabolism in human HepG2 cells assessed as compound diphosphate level per 10^6 cells at 10 uM after 24 hrs by reversed-phase HPLC analysis. Format: ADME, cell-based. The conditions noted are these: hepg2, 24 h. In a few lines:
as §1

Data set [24] has as its system HepG2. Nature of the data set: Drug metabolism in human HepG2 cells assessed as compound diphosphate level per 10^6 cells at 10 uM after 18 hrs by reversed-phase HPLC analysis. The following applies: hepg2, 18 h. It counts as ADME, cell-based. In short, it runs like this: as §1
The test system of data set [25] is HepG2. Nature of the data set: Drug metabolism in human HepG2 cells assessed as compound monophosphate level per 10^6 cells at 2 uM after 24 hrs by reversed-phase HPLC analysis. The conditions noted are these: hepg2, 24 h. It counts as ADME, cell-based. In short, it runs like this:
as §1

In data set [26] the test system is HepG2. Nature of the data set: Drug metabolism in human HepG2 cells assessed as compound diphosphate level per 10^6 cells at 2 uM after 12 hrs by reversed-phase HPLC analysis. It counts as ADME, cell-based. The conditions noted are these: hepg2, 12 h. In short, it runs like this: as §1
Data set [27] deals with HepG2. Nature of the data set: Drug metabolism in human HepG2 cells assessed as compound monophosphate level per 10^6 cells at 2 uM after 12 hrs by reversed-phase HPLC analysis. Format: ADME, cell-based. The following applies: hepg2, 12 h. In a few lines:
as §1

In data set [28] the test system is HepG2. Nature of the data set: Drug metabolism in human HepG2 cells assessed as compound triphosphate level per 10^6 cells at 10 uM after 12 hrs by reversed-phase HPLC analysis. The conditions noted are these: hepg2, 12 h. Format: ADME, cell-based. In short, it runs like this:
as §1

The test system of data set [29] is HepG2. Nature of the data set: Drug metabolism in human HepG2 cells assessed as compound monophosphate level per 10^6 cells at 10 uM after 12 hrs by reversed-phase HPLC analysis. Format: ADME, cell-based. The following applies: hepg2, 12 h. In a few lines:
as §1

Structures are written as SMILES.

Broadly, the half-life is the time needed for the level to fall by half in the phase considered. A lower half-life goes with rapid decline. `O=c1nc(NO)ccn1[C@@H]1C=C[C@H](COP(=O)(O)OP(=O)(O)O)O1`: the half-life in [1] was 18.6 h.
Usually inhibition stands for the percentage by which the read-out fell short of the control. A low value points to a response near the control. `O=c1nc(NO)ccn1[C@@H]1C=C[C@H](COP(=O)(O)OP(=O)(O)OP(=O)(O)O)O1` yielded an inhibition in the data set on Hepatitis B virus [2] of 90%. For the same compound, in data set [1], the half-life is 29.7 h.
With `Nc1ccn([C@@H]2C=C[C@H](CO)O2)c(=O)n1`, in data set [3], the CC50 was determined as 20 µM.
With `O=c1nc(NO)ccn1[C@@H]1C=C[C@H](CO)O1`, the Stability is on record as 11.5 pmol in the data set with HepG2 [4]; 5.3 pmol in the data set with HepG2 [5]; 3.8 pmol with HepG2 [6]; 22.6 pmol with HepG2 [7]; 4.4 pmol with HepG2 [9]; 11.5 pmol in the data set with HepG2 [10]. For the same compound, the Stability with HepG2 [11] was determined as 5.3 pmol; in the data set with HepG2 [12], 9.8 pmol; in the data set on HepG2 [13] it was 3.1 pmol; in the data set on HepG2 [14], 0.5 pmol; in the data set on HepG2 [15] it was 1.3 pmol; with HepG2 [16] it was 15.2 pmol. In addition, the Stability in the data set on HepG2 [17] stood at 2.3 pmol; with HepG2 [18], 7.3 pmol; in the data set on HepG2 [19] it was 1.1 pmol; with HepG2 [20], 19.4 pmol; in the data set on HepG2 [22], 6.6 pmol; in the data set with HepG2 [23] it was 43.5 pmol. The Stability came to 30.3 pmol with HepG2 [24]; 4 pmol in the data set with HepG2 [25]; 4.5 pmol with HepG2 [26]; 1.3 pmol in the data set with HepG2 [27]; 10.4 pmol in the data set on HepG2 [28]; 5.6 pmol in the data set on HepG2 [29]. Moreover, the EC50 with Hepatitis B virus [8] was determined as 0.03 µM. In [21], the cytotoxicity at 48 h, 2 µM turned out to be 11%.
